Measurements reported in article PMC6959494 (Egyptian journal of chemistry, 2018).
Values after ≈ are worked out from the molar mass of the structure shown. Like-named read-outs stand apart in the source and are kept apart here.

What was measured:
[1] = test system: S. aureus ATCC 29213 sensitive; test: MIC by microbroth dilution; type: cell-based
In short: (§1)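 Broth microdilution per international standard ISO […]. The panel covered clinical isolates and NCTC/ATCC control organisms, including resistant phenotypes, and ampicillin was run alongside as comparator.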

[2] = test system: P. mirabilis NCTC 10975 sensitive; test: MIC by microbroth dilution; type: cell-based, Proteus mirabilis
In short: as §1

[3] = test system: E. faecium 16568 sensitive; test: MIC by microbroth dilution; type: cell-based; conditions: Enterococcus faecium
In short: as §1

[4] = test system: K. pneumoniae 21856 sensitive; test: MIC by microbroth dilution; type: cell-based, Klebsiella pneumoniae
In short: as §1

A.baumannii572 sensitive = test: MIC by microbroth dilution; type: cell-based, Acinetobacter baumannii
In short: as §1

[5] = test system: P. aeruginosa ATCC 27853 sensitive; test: MIC by microbroth dilution; type: cell-based, Pseudomonas aeruginosa
In short: as §1

[6] = test system: S. aureus NCTC 12493 mecA resistant; test: MIC by microbroth dilution; type: cell-based
In short: as §1

[7] = test system: E. faecalis NCTC 12201 vanA resistant; test: MIC by microbroth dilution; type: cell-based, Enterococcus faecalis
In short: as §1

P. aeruginosa PheRS = P. aeruginosa PheRS (Pseudomonas aeruginosa, UniProt Q9I0A3); test: tRNA aminoacylation scintillation proximity assay, P. aeruginosa PheRS; type: biochemical
Sequence of P. aeruginosa PheRS (Q9I0A3 whole entry): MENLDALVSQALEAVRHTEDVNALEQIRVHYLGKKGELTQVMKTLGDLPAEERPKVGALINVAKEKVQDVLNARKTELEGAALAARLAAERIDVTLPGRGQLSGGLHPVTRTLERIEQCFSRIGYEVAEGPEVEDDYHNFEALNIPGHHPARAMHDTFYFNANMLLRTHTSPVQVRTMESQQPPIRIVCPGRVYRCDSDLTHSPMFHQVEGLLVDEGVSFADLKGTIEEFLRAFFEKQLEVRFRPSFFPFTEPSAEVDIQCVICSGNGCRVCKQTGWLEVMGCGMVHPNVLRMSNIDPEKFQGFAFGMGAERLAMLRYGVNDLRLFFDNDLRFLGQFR
Sequence of P. aeruginosa PheRS (Q9I0A4 whole entry partner): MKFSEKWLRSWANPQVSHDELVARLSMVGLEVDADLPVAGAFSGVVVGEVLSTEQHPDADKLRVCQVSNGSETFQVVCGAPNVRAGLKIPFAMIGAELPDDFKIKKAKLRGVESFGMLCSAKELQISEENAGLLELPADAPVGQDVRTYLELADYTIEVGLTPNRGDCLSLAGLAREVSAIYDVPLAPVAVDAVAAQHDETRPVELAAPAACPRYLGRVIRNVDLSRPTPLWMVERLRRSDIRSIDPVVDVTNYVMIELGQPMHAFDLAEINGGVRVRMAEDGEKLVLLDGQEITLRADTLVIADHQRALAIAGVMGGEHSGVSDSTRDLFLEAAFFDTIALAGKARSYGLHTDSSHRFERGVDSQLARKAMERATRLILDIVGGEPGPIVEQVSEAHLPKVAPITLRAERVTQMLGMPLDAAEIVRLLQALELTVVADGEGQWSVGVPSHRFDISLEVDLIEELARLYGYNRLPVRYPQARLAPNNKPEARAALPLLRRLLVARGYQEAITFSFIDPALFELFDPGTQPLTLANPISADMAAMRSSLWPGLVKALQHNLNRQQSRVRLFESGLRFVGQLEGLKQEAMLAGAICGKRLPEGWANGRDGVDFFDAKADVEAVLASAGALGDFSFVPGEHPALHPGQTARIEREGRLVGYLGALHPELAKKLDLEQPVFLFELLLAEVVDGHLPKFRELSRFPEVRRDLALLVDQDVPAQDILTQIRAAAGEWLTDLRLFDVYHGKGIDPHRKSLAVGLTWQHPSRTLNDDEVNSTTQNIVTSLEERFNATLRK
In short: (§2)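 E. coli tRNA was added and incubated 1 h at 37 °C, then stopped with EDTA. Poly-L-lysine yttrium silicate SPA beads in citric acid were added for 1 h before scintillation counting. DMSO-only controls were included, and IC50 came from a sigmoidal dose-response fit.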

[8] = test system: S. aureus SH1000 sensitive strain; test: MIC against S. aureus SH1000 sensitive strain; type: cell-based, Staphylococcus aureus; conditions: for MIC: Staphylococcus aureus, read-out: MIC S. aureus Sensitive SH1000
S. pneumonia PheRS = S. pneumonia PheRS (Streptococcus pneumoniae, UniProt Q97S36); test: tRNA aminoacylation scintillation proximity assay, S. pneumonia PheRS; type: biochemical
Sequence of S. pneumonia PheRS (Q97S36 whole entry): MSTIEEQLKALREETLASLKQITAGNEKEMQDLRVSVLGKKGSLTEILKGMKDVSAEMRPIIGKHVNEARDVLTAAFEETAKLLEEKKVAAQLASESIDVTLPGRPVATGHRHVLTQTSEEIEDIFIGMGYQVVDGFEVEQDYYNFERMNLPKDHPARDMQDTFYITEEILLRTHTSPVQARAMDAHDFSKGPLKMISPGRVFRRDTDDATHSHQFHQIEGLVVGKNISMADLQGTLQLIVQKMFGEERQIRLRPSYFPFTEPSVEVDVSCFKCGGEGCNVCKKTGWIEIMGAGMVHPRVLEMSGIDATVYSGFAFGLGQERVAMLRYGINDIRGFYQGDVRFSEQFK
Sequence of S. pneumonia PheRS (Q97S34 whole entry, further chain): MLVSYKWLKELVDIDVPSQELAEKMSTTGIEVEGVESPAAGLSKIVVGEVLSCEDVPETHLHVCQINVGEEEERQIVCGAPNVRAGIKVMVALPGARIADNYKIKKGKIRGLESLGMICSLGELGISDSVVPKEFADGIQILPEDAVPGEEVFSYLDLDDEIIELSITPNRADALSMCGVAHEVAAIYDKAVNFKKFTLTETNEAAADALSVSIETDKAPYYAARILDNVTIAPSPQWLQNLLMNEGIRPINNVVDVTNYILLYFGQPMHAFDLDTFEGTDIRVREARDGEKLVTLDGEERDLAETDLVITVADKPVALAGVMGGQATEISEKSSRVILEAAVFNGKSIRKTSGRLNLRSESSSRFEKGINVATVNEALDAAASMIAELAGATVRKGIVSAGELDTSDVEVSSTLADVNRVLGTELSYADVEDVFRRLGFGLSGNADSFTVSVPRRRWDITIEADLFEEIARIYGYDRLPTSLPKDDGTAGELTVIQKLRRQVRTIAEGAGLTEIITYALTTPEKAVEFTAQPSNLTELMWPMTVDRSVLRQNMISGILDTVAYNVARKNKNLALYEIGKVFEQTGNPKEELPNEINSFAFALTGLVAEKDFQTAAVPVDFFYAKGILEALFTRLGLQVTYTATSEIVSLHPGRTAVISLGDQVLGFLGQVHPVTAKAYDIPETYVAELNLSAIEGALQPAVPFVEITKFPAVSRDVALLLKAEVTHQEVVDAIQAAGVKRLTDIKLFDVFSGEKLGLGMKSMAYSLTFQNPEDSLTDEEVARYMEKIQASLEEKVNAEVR
In short: as §2

[9] = test system: S.enteritidis8204 sensitive; test: MIC by microbroth dilution; type: cell-based, Salmonella enteritidis
In short: as §1

[10] = test system: E. faecalisATCC 29212 sensitive; test: MIC by microbroth dilution; type: cell-based, Enterococcus faecalis
In short: as §1

[11] = test system: the tested bacteria (variety of clinically important pathogens); test: MIC by microbroth dilution, summary in text for the panel of pathogens; type: cell-based; conditions: read-out: MIC, no inhibitory activity
[12] = test system: E. faecalis ATCC 51299 vanB resistant; test: MIC by microbroth dilution; type: cell-based, Enterococcus faecalis
In short: as §1

[13] = test system: E. coli ATCC 25922 sensitive; test: MIC by microbroth dilution; type: cell-based
In short: as §1

[14] = test system: B.cepacia NCTC 10661 sensitive; test: MIC by microbroth dilution; type: cell-based
In short: as §1

[15] = test system: E. faecalis sensitive and vanA and vanB resistant strains; test: MIC by microbroth dilution, summary in text for E. faecalis strains; type: cell-based; conditions: Enterococcus faecalis, read-out: moderate inhibitory activity (MIC)
In short: as §1

[16] = Staphylococcus aureus, ATCC29213
[17] = Pseudomonas aeruginosa, ATCC27853
[18] = Staphylococcus aureus, NCTC12493
[19] = Enterococcus faecalis, NCTC12201
[20] = Enterococcus faecalis, ATCC29212
[21] = Enterococcus faecalis, ATCC51299

Row | SMILES | MIC [1, 16] | MIC ([2]; Proteus mirabilis, NCTC10975) | MIC [3] | MIC ([4]; Klebsiella pneumoniae) | MIC (A.baumannii572 sensitive; Acinetobacter baumannii) | MIC [5, 17] | MIC [6, 18] | MIC [7, 19] | IC50 (P. aeruginosa PheRS) | MIC [8] | IC50 (S. pneumonia PheRS) | MIC ([9]; Salmonella enterica) | MIC [10, 20] | MIC [11] | MIC [12, 21] | MIC ([13]; Escherichia coli, ATCC25922) | also measured
1 | CC1(C)S[C@@H]2[C@H](NC(=O)[C@H](N)c3ccccc3)C(=O)N2[C@H]1C(=O)O [Amp, ampicillin, reference compound] | 4 µg/mL (≈ 11.4 µM) | > 128 µg/mL | 4 µg/mL (≈ 11.4 µM) | > 128 µg/mL | > 128 µg/mL | > 128 µg/mL | > 128 µg/mL | 16 µg/mL (≈ 45.8 µM) | – | – | – | – | – | – | – | – | –
2 | COc1cc(OC)cc(C(=O)Nc2nnc(CCn3cnc4ccccc43)s2)c1 [11a, N-(5-(2-(1H-benzimidazol-1-yl)ethyl)-1,3,4-thiadiazol-2-yl)-3,5-dimethoxybenzamide] | – | – | – | – | – | – | – | – | 742 µM | > 128 µg/mL | 345 µM | – | – | – | – | – | –
3 | CCCSc1nnc(CCCn2cnc3c(N)ncnc32)n1-c1ccccc1 [17b, 9-(3-(4-Phenyl-5-(propylthio)-4H-1,2,4-triazol-3-yl)propyl)-9H-purin-6-amine] | > 128 µg/mL | > 128 µg/mL | > 128 µg/mL | > 128 µg/mL | > 128 µg/mL | > 128 µg/mL | > 128 µg/mL | > 128 µg/mL | 294 µM | > 128 µg/mL | 686 µM | > 128 µg/mL | > 128 µg/mL | ≥ 128 µg/mL | > 128 µg/mL | > 128 µg/mL | –
4 | O=C(Nc1nnc(CCn2cnc3ccccc32)s1)c1ccc(F)cc1 [11b, N-(5-(2-(1H-benzimidazol-1-yl)ethyl)-1.3.4-thiadiazol-2-yl)-4fluorobenzamide] | – | – | – | – | – | – | – | – | – | – | – | – | – | – | – | – | IC50 (P. aeruginosa PheRS; read-out: P. aeruginosa PheRS IC50, aminoacylation SPA, 0.08 μM enzyme): 907 µM; MIC ([1]; S. aureus ATCC 29213 sensitive): >128 µg/mL; MIC ([9]; S.enteritidis8204 sensitive): >128 µg/mL; MIC S. aureus Sensitive SH1000 ([8]; S. aureus SH1000 sensitive strain): >128 µg/mL; MIC ([2]; P. mirabilis NCTC 10975 sensitive): >128 µg/mL; IC50 (S. pneumonia PheRS; read-out: S. pneumonia PheRS IC50, aminoacylation SPA, 0.2 μM enzyme): 685 µM; MIC ([10]; E. faecalis ATCC 29212 sensitive): 64 µg/mL (≈ 174 µM); MIC [14]: >128 µg/mL; MIC ([4]; K. pneumoniae 21856 sensitive): >128 µg/mL; MIC (A.baumannii572 sensitive; A.baumannii572 sensitive): >128 µg/mL; MIC ([12]; E. faecalis ATCC 51299 vanB resistant): 64 µg/mL (≈ 174 µM); MIC ([13]; E. coli ATCC 25922 sensitive): >128 µg/mL; MIC ([5]; P. aeruginosa ATCC 27853 sensitive): >128 µg/mL; MIC ([6]; S. aureus NCTC 12493 mecA resistant): 128 µg/mL (≈ 348 µM); MIC ([7]; E. faecalis NCTC 12201 vanA resistant): 32 µg/mL (≈ 87.1 µM)
5 | CCSc1nnc(CCCn2cnc3c(N)ncnc32)n1-c1ccccc1 [17a, 9-(3-(5-(Ethylthio)-4-phenyl-4H-1,2,4-triazol-3-yl)propyl)-9H-purin-6-amine] | > 128 µg/mL | > 128 µg/mL | – | > 128 µg/mL | > 128 µg/mL | > 128 µg/mL | 128 µg/mL (≈ 336 µM) | 64 µg/mL (≈ 168 µM) | 199 µM | > 128 µg/mL | 619 µM | > 128 µg/mL | > 128 µg/mL | ≥ 128 µg/mL | 64 µg/mL (≈ 168 µM) | > 128 µg/mL | MIC [15]: 32 to 64 µg/mL (≈ 84.1 to 168 µM)
6 | CCSc1nnc(CCCn2cnc3ccccc32)n1-c1ccccc1 [16a, 1-(3-(5-(Ethylthio)-4-phenyl-4H-1,2,4-triazol-3-yl)propyl)-1H-benzimidazole] | > 128 µg/mL | > 128 µg/mL | > 128 µg/mL | > 128 µg/mL | > 128 µg/mL | > 128 µg/mL | > 128 µg/mL | > 128 µg/mL | 343 µM | > 128 µg/mL | 561 µM | > 128 µg/mL | > 128 µg/mL | ≥ 128 µg/mL | > 128 µg/mL | > 128 µg/mL | –
7 | CCCSc1nnc(CCCn2cnc3ccccc32)n1-c1ccccc1 [16b, 1-(3-(4-Phenyl-5-(propylthio)-4H-1,2,4-triazol-3-yl)propyl)1H-benzimidazole] | – | – | – | – | – | – | – | – | 375 µM | > 128 µg/mL | 390 µM | – | – | – | – | – | –
